From ChEMBL document CHEMBL5653629, “Novel Class of Potent and Cellularly Active Inhibitors Devalidates MTH1 as Broad-Spectrum Cancer Target” (ACS Chem Biol, 2017)
pEC50: −log10 of the molar value. In brackets after ≈: the same amount, converted by molar mass. Activity calls are given as the source filed them. The calls are words filed in the database; no cut-off is given here.

Columns and labels:
U2OS [1] = experiment: Upregulation of nuclear 8-oxo-dG level in human U2OS cells at 2 to 10 uM incubated for 72 hrs by high content analysis; assay type: functional, cell-based; details: dose 2-10 µM
In short: (§1)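 U2OS cells were immunostained for 8-oxo-dG and DNA, then imaged by high content analysis. Average nuclear 8-oxo-dG intensity and average nuclear count were measured together.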

[2] = Distribution coefficient, logD of compound at pH 7.5 by HPLC analysis; assay type: physicochemical; details: octanol/water
[3] = Aqueous solubility of compound in pH 6.5; assay type: physicochemical; details: buffer
[4] = Apparent permeability across apical to basolateral side in human Caco-2 cells at 2 uM incubated for 2 hrs by LC/MS/MS analysis; assay type: ADME, cell-based
[5] = Protein binding in mouse plasma assessed as free fraction; assay type: ADME, cell-free
[6] = Metabolic stability in Han Wistar rat hepatocytes using well-stirred liver model assessed as clearance at 1 uM measured for 2 to 90 mins by LC-MS/MS analysis; assay type: ADME, cell-based, Hepatocyte; details: time 2-90 min
[7] = Metabolic stability in Han Wistar rat hepatocytes using well-stirred liver model assessed as maximum bioavailability at 1 uM measured for 2 to 90 mins by LC-MS/MS analysis; assay type: ADME, Hepatocyte; details: time 2-90 min, route po, read-out: Fmax
[8] = Metabolic stability in human liver microsomes assessed as clearance at 1 uM measured for 2 to 60 mins by LC-MS/MS analysis; assay type: ADME, Microsome; details: time 2-60 min
[9] = Metabolic stability in human liver microsomes assessed as maximum bioavailability at 1 uM measured for 2 to 60 mins by LC-MS/MS analysis; assay type: ADME, Microsome; details: time 2-60 min, read-out: Fmax
[10] = Cytotoxicity against HMEC cells assessed as cell growth inhibition incubated for 144 hrs by alamarblue staining based assay; assay type: toxicity; details: human
HeLa [11] = experiment: Upregulation of OGG1 mRNA level in human HeLa cells at 1 uM incubated for 6 days by qPCR analysis; assay type: functional, cell-based; details: time 6.0 day
HeLa [12] = experiment: Upregulation of MUTYH mRNA level in human HeLa cells at 1 uM incubated for 6 days by qPCR analysis; assay type: functional, cell-based; details: time 6.0 day
HeLa [13] = experiment: Upregulation of OGG1 protein level in human HeLa cells at 1 uM by Western blot analysis; assay type: functional, cell-based
In short: (§2)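 HeLa cells were treated and probed by Western blot for MTH2, OGG1, MUTYH and MTH1. HSP90 served as loading control.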

HeLa [14] = experiment: Upregulation of MUTYH protein level in human HeLa cells at 1 uM by Western blot analysis; assay type: functional, cell-based; in short: as §2
NCI-H358 [15] = experiment: Induction of DNA double strand breaks in human NCI-H358 cells assessed as increase in gamma-H2AX expression at 0.005 to 12 micromol/L incubated for 72 hrs by high content analysis; details: NCI-H358, 72 h
U2OS [16] = experiment: Cytotoxicity against human U2OS cells assessed as reduction in cell viability by measuring nuclei count at 30 uM incubated for 72 hrs by high content analysis; assay type: functional, cell-based; in short: as §1
NCI-H358 [17] = experiment: cells; details: Homo sapiens, NCI-H358, 144 h
NCI-H460 [18] = experiment: cells; details: Homo sapiens, NCI-H460, 144 h
A549 = experiment: cells; details: Homo sapiens, A549, 144 h
MCF7 [19] = experiment: cells; details: Homo sapiens, MCF7, 144 h
MDA-MB-231 = experiment: cells; details: Homo sapiens, MDA-MB-231, 144 h
U2OS [20] = experiment: cells; details: Homo sapiens, 144 h
HeLa [21] = experiment: cells; details: Homo sapiens, 144 h
SW480 = experiment: cells; details: Homo sapiens, SW480, 144 h
U2OS [22] = experiment: Upregulation of nuclear 8-oxo-dG level in human U2OS cells at 1 to 2 uM incubated for 72 hrs by high content analysis; assay type: functional, cell-based; details: dose 1-2 µM; in short: as §1
MCF7 [23] = experiment: Inhibition of colony formation of human MCF7 cells at 0.1 to 10 uM measured after 15 days by soft agar assay; assay type: functional, cell-based; details: dose 0.1-10 µM, time 15.0 day
NCI-H358 [24] = experiment: Induction of DNA double strand breaks in human NCI-H358 cells assessed as increase in gamma-H2AX expression at 12.4 uM incubated for 72 hrs by high content analysis; assay type: functional, cell-based
In short: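 NCI-H358 cells were immunostained for γH2AX and DNA and analysed by high content imaging. The highest concentration tested was 12.4 µM, and EC50 was taken for DSB induction.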

U2OS [25] = experiment: Effect on nuclear 8-oxo-dG level in human U2OS cells at 10 to 30 uM incubated for 72 hrs by high content analysis; assay type: functional, cell-based; details: dose 10-30 µM; in short: as §1
U2OS [26] = experiment: Effect on nuclear 8-oxo-dG level in human U2OS cells at 10 to 30 uM incubated for 72 hrs in presence of LCS1 by high content analysis; assay type: functional, cell-based; details: dose 10-30 µM
[27] = Toxicity in NMRI nude mouse assessed as drug tolerability at 25 to 250 mg/kg, po qd for 7 days; assay type: organism-based; details: in vivo, 168 h, dose 25-250 mg/kg, time 7 day
In short: (§3)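 Female NMRI nude mice received oral doses in PEG/water (80:20), escalated step-wise from 25 to 250 mg/kg over 7 days. Body weight, overt toxicity and mortality were monitored, and observation was extended a further 7 days to catch latent toxicity.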

[28] = Toxicity in NMRI nude mouse assessed as body weight loss upto 250 mg/kg, po qd for 7 days; assay type: organism-based; details: in vivo, 168 h, time 7 day; in short: as §3
CT26 [29] = experiment: Antitumor activity against mouse CT26 cells xenografted in NMRI nude mouse assessed as reduction in tumor volume at 100 mg/kg, po measured for 12 days; assay type: functional, organism-based; details: time 12.0 day
CT26 [30] = experiment: Antitumor activity against mouse CT26 cells xenografted in NMRI nude mouse assessed as reduction in tumor weight at 100 mg/kg, po measured for 12 days; assay type: functional, organism-based; details: time 12.0 day
CT26 [31] = experiment: Additive antitumor activity against mouse CT26 cells xenografted in NMRI nude mouse assessed as reduction in tumor growth at 100 mg/kg, po along with radiation treatment measured for 12 days; assay type: functional, organism-based; details: time 12.0 day
NCI-H460 [32] = experiment: Antitumor activity against human NCI-H460 cells xenografted in NMRI nude mouse assessed as reduction in tumor volume at 100 mg/kg, po measured for 10 days; details: time 10.0 day
NCI-H460 [33] = experiment: Antitumor activity against human NCI-H460 cells xenografted in NMRI nude mouse assessed as reduction in tumor weight at 100 mg/kg, po measured for 10 days; details: time 10.0 day
U2OS [34] = experiment: Upregulation of nuclear 8-oxo-dG level in human U2OS cells at 100 to 300 nM incubated for 72 hrs by high content analysis; assay type: functional, cell-based; details: dose 100-300 nM; in short: as §1

SMILES	logD [2]	solubility [3]	Papp A→B at 2 h, 2 µM [4]	fraction unbound [5]	CLhep predicted at 1 µM [6]	Fh at 1 µM [7]	CLH [8]	Fh at 1 µM [9]	GI50 at 144 h [10]	Activity (HeLa [11])	Activity (HeLa [12])	Activity (HeLa [13])	Activity (HeLa [14])	Activity (U2OS [16])	further results
Cc1cc(Nc2cc(N3CCN(C)CC3)nc(Sc3ccc(NC(=O)C4CC4)cc3)n2)n[nH]1															Activity (U2OS [1]): Active
Nc1nc(NC2CC2)cc(-c2cccc(Cl)c2Cl)n1	2.5	38 µg/mL (≈ 129 µM)	30.7 ×10⁻⁶ cm/s	0.04	32 mL/min/kg	54%	10.7 mL/min/kg	51%	3.2 µM	inactive	inactive	inactive	inactive	Active	pEC50 (NCI-H358 [15]): 5.51; GI50 (NCI-H358 [17]): 4.9 µM; GI50 (NCI-H460 [18]): 7.1 µM; GI50 (A549): 4 µM; GI50 (MCF7 [19]): 3.5 µM; GI50 (MDA-MB-231): 6.3 µM; GI50 (U2OS [20]): 2.6 µM; GI50 (HeLa [21]): 4.2 µM; GI50 (SW480): 5.3 µM
CC(C)(C)c1cnc(CSc2cnc(NC(=O)C3CCNCC3)s2)o1															Activity (U2OS [22]): Active
Cc1cccc(-n2ncc(Cl)c(Cl)c2=O)c1														Active	
CCNC(=O)c1cc2c(N3CCOC[C@@H]3C)ccnc2[nH]1	1.6	288 µg/mL (≈ 999 µM)	14.8 ×10⁻⁶ cm/s	0.48	9 mL/min/kg	87%	4.83 mL/min/kg	78%	> 30 µM	inactive	inactive	inactive	inactive		inhibition (MCF7 [23]): inactive; Activity (NCI-H358 [24]): inactive; Activity (U2OS [25]): inactive; Activity (U2OS [26]): inactive; Activity [27]: Non-Toxic; Activity [28]: < 10%; Activity (CT26 [29]): inactive; Activity (CT26 [30]): inactive; Activity (CT26 [31]): inactive; Activity (NCI-H460 [32]): inactive; Activity (NCI-H460 [33]): inactive
CC[C@@H]1C(=O)N(C)c2cnc(Nc3ccc(C(=O)N[C@H]4CC[C@H](N5CCN(CC6CC6)CC5)CC4)cc3OC)nc2N1C(C)C															Activity (U2OS [34]): Active
